Paper PMC10100219 (Chemistry (Weinheim an Der Bergstrasse, Germany), 2022)
Changes are numbered by the printed parent chain.

Tests used:
Test in all cases: UV-Vis titration, Soret spin-state shift
Format in all cases: binding
[1] = molecular target: T1, CYP199A4 (Rhodopseudomonas palustris, UniProt Q2IU02)
T1 sequence (Q2IU02 1-410): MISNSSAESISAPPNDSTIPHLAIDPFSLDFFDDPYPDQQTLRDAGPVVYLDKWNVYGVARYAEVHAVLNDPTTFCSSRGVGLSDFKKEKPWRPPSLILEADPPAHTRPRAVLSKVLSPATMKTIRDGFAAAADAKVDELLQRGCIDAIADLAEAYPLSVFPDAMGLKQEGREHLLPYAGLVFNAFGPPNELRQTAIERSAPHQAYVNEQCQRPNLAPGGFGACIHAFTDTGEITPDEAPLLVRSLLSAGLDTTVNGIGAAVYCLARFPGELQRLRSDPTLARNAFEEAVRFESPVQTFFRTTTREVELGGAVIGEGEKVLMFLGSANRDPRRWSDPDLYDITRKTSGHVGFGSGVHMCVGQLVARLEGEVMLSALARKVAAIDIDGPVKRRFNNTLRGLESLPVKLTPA

[2] = molecular target: T2, CYP199A4 (Rhodopseudomonas palustris, UniProt Q2IU02, T253A)
T2 sequence (Q2IU02 1-410 T253A): T1 sequence (Q2IU02 1-410) with T253A
Outline: (§1)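 CYP199A4 mutants (D251N, T252A) from Rhodopseudomonas palustris HaA2 were titrated with para-substituted benzoic acid test compounds, with UV-Vis monitoring to obtain Kd. Spectra were recorded from 700 to 250 nm at 600 nm min⁻¹, and repeated at 60 nm min⁻¹ to verify small Soret shifts. P450 concentration came from pyridine hemochromogen extinction coefficients: D251N 123±1, T252A 120±4 mM⁻¹ cm⁻¹.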

[3] = molecular target: T3, CYP199A4 (Rhodopseudomonas palustris, UniProt Q2IU02, D252N)
T3 sequence (Q2IU02 1-410 D252N): T1 sequence (Q2IU02 1-410) with D252N
Outline: as §1

Compound | Kd [1] | Kd [2] | Kd [3]
CCSc1ccc(C(=O)O)cc1 [4‐ethylthiobenzoic acid] | 990 ± 50 nM | 250 ± 50 nM | –
CSc1ccc(C(=O)O)cc1 [4‐methylthiobenzoic acid] | 2300 ± 300 nM | 1400 ± 100 nM | 830 ± 80 nM
